# OX1R antag-1: blocks the human orexin 1 receptor | inhibition, % at 5 µM | 330,000 compounds, 0.43% hits | O43613 | CHO/OX1R cells, Fluo-8 calcium fluorescence, orexin A | AID 434989;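 active = inhibition above its plate's threshold, mean inhibition of all tested compounds on the plate plus 3 SD, cut at about 37% in these data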;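 also: 0% = orexin A challenge wells and 100% = SB-334867-A antagonist wells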
# TAAR1 antagonist: human TAAR1 antagonism. Q96RJ0. CHO RD-HGA16 TAAR1, Fluo-8 calcium fluorescence, antagonist. inhibition, % at 3 µM. 360,000 compounds, 1.5% hits. AID 624466;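 active = inhibition above a per-plate cutoff, the mean inhibition of test compounds on that plate plus 3 SD, cut at about 49% in these data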;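 also: 0% = DMSO plus EC80 beta-PEA response and 100% = DMSO alone without agonist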
# Target sequence (Q96RJ0 whole entry, looked up): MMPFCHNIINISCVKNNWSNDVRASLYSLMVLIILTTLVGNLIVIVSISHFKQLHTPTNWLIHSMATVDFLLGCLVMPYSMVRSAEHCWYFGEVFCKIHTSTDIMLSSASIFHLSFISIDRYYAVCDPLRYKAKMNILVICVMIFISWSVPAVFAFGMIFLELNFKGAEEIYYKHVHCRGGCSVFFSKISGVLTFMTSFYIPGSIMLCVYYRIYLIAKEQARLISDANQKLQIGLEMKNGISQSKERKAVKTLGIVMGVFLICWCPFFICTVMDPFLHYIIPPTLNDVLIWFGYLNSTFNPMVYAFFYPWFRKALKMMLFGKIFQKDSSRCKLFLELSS
#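 Test system: RD-HGA16 CHO cells with stable hTAAR1 and Gα16 / Probe or stimulus: EC80 β-phenethylamine stimulus / Times: seeding 17-24 h prior, 75-min 37 °C, 30-min RT dye loading / Detection: Fluo-8 calcium-sensitive fluorescence / Read-out basis: % inhibition scaled between DMSO and EC80 PEA controls / Repeats: singlicate, one well per test compound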
# OX1R antag-2: blocks the human orexin 1 receptor; OX1R-expressing cells, FRET antagonist read-out; 330,000 compounds, 1.8% hits; inhibition, % at 6.6 µM; O43613; AID 485270; in the data active = inhibition mostly above about 38%, no sharp cut-off; inactive = mostly below about 40%;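 also: 0% = agonist challenge alone and 100% = reference antagonist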
# GPR7 antag: antagonists of human GPR7 (neuropeptides B/W receptor 1); P48145; GPR7-expressing cells, fluorescence antagonist assay; inhibition, % at 4.4 µM; 290,000 compounds, 1.1% hits; AID 1861; in the data active = inhibition above about 16%, passing the limit was not always enough;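 also: cells stimulated with the agonist NPW; 0% = agonist with vehicle and 100% = vehicle without agonist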
# Target sequence (P48145 whole entry, looked up): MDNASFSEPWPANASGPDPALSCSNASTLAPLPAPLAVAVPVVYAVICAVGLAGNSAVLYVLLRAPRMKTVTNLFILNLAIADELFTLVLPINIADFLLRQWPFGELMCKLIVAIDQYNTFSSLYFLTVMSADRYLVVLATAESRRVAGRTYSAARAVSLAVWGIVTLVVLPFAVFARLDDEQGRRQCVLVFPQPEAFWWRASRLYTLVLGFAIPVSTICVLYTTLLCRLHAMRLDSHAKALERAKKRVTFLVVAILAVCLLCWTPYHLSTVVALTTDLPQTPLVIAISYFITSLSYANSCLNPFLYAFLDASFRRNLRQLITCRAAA
# TAAR1 agonist: human TAAR1 agonism; activation, % at 3 µM; 360,000 compounds, 0.99% hits; CHO RD-HGA16 TAAR1, Fluo-8 calcium fluorescence; vehicle wells 0%, saturating PEA agonist 100%;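 active = activation above the mean activation of all test compounds in the run plus 3 SD, cut at about 38% in these data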
#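 Assay system – CHO-derived RD-HGA16 cells with stable Gα16 and human TAAR1 · Compound dosing – one-point dosing at 3 µM (nominal) · Incubation – 17-24 h seeding, 75 min 37 °C dye, 30 min RT · Measured by – kinetic Fluo-8 calcium fluorescence · Control set – DMSO vehicle as 0%, PEA at EC100 as 100% · Repeats – single well for each compound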
# CHO parental Ca: counter-screen: ATP calcium response change in parental CHO cells; parental CHO-K1, ATP-induced calcium, Fluo-8 fluorescence; 330,000 compounds, 0.63% hits; inhibition, % at 5.6 µM;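 active = inhibition above that plate's mean sample inhibition plus 3 SD, cut at about 26% in these data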;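 also: 0% = ATP-challenged DMSO wells and 100% = DMSO wells without ATP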
#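 Measured by: calcium-sensitive Fluo-8 fluorescence / Test system: CHO parental line / Controls: ATP-challenged DMSO wells low, unchallenged DMSO wells high / Measure: % inhibition / Compound: single nominal dose of 5.6 µM per compound / Replicates: single well per compound, no replicates / Reagent: ATP as calcium-mobilizing challenge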
# GPR7 antag conf: human GPR7 antagonism, confirmation assay; AID 1952; 2,400 compounds, 52% hits; inhibition, % at 4.4 µM; shares compounds with GPR7 antag; GPR7-expressing cells, calcium fluorescence antagonist mode; in the data active = inhibition above about 24%;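 also: stimulated with the GPR7 agonist NPW; 0% = agonist plus vehicle and 100% = vehicle alone without agonist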
# MCHR1 antagonist: MCHR1 (human) antagonism in GPR7 counter-screen; shares compounds with GPR7 antag; MCHR1-expressing cells, fluorescence antagonist assay; inhibition, % at 4.4 µM; 2,400 compounds, 62% hits; in the data active = inhibition above about 22%;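 also: 0% = vehicle with agonist and 100% = vehicle without agonist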
# * = called active by the depositor; x = no result given. Only some compounds are listed: those with a hit (about 4.6% of all), similar ones and a draw of the others.
SMILES,OX1R antag-1,TAAR1 antagonist,OX1R antag-2,GPR7 antag,TAAR1 agonist,CHO parental Ca,GPR7 antag conf,MCHR1 antagonist
CC(=O)Nc1ccc2cc3ccc(NC(C)=O)cc3nc2c1,-29,-7,32,15*,2,-3,-8,-6
Cc1ccc(Nc2nc(N)nc(CSc3nc(C)cc(C)n3)n2)cc1,-34,-6,38,26*,6,-20,15,14
COC(=O)[C@H](Cc1ccccc1)N1C[C@@H](N2CCC[C@H]2C)CS1(=O)=O,x,3,x,x,0,x,x,x
COc1ccc2c(Cl)c(C(=O)N/N=C3\CCCC(=O)C3)sc2c1,3,17,14,24*,11,1,11,28*
COc1ccc(/C=C2\Oc3cc(OCC(=O)N4CCC[C@H]4C(=O)O)ccc3C2=O)c(OC)c1OC,-6,-8,39,-2,2,-10,x,x
CCOC(=O)N1CCC(NC(=O)CCC(=O)N2CCOc3ccc(C)cc32)CC1,-23,-13,6,5,5,-16,x,x
Cc1cccc(OCC(=O)Nc2ccccc2N2CCN(C)CC2)c1,-18,-36,21,31*,4,-30,19,49*
O=C1c2cccc3c([N+](=O)[O-])ccc(c23)C(=O)N1c1ccc(Cl)cn1,45,71*,51*,33*,2,35*,100*,104*
CC[C@H](NC(=O)[C@H]1O[C@@H](n2cnc3c(=O)[nH]c(N)nc32)[C@H](O)[C@@H]1O)c1ccccc1,x,-7,x,x,1,x,x,x
CCOC(=O)CNC(=O)CSc1ncnc2c1cnn2-c1ccc(Cl)cc1,-19,-10,18,-2,14,-4,x,x
Cc1cccc(C(=O)N2CCCC(N3CCN(Cc4ccc5c(c4)OCO5)CC3)C2)n1 (centres undefined),-44,-10,11,27*,4,-15,-11,2
O=C(CN1C(=O)C2C3C=CC(C3)C2C1=O)OCC(=O)c1ccc(Cl)cc1 (centres undefined),x,0,x,-7,2,x,x,x
O=C(NC1CCCC1)C(c1ccc(F)cc1)N(Cc1ccccc1)C(=O)c1csnn1 (centres undefined),-37,0,15,23*,-4,-18,32*,22*
Cc1cc(Cl)ccc1NC(=O)CSc1nnc(Cc2cccs2)n1Cc1ccco1,-11,9,19,23*,2,-19,38*,34*
COc1cc(/C=C2\N=C(c3ccccc3)OC2=O)ccc1OC(C)=O,-11,7,19,25*,4,-16,-6,7
OC(CNCc1ccco1)Cn1c2ccccc2c2ccccc21 (centres undefined),3,-11,10,21*,20,10,19,14
COc1ccc(N2CCN(C(c3cccc(OC)c3OC)c3nnnn3C3CCCC3)CC2)cc1 (centres undefined),-38,-4,22,21*,0,3,x,x
O=C(NCCc1ccc(Cl)cc1)C1CC(=O)N(CCc2ccccc2)C1 (centres undefined),-1,-20,-3,16,13,-11,x,x
CCC(C)CN1C(=O)CN(S(C)(=O)=O)CC1(C)C(=O)NCc1ccccc1 (centres undefined),x,1,x,x,0,x,x,x
COC(=O)[C@]12C[C@H](CC(=O)N3CCOCC3)C(=O)N(CCC3=CCCCC3)C1=C[C@H](C(C)(C)C)O[C@@H]2C,x,-36,x,x,0,x,x,x
COc1ccc(CN(C)CC(O)COC(c2ccc(OC)cc2)c2ccc(OC)cc2)cc1 (centres undefined),12,3,4,28*,15,8,42*,31*
COC(=O)c1sc(N)c(C(=O)OC)c1COC(=O)c1c(C)noc1C,-25,-13,8,23*,6,-8,9,15
Cc1nnc(SCC(=O)c2cc(C)n(-c3ccc4c(c3)OCO4)c2C)s1,0,-4,7,9,0,-7,x,x
O=C(c1cc(F)ccc1F)C1CCCN(Cc2cccn2-c2ccccn2)C1 (centres undefined),-34,-45,20,37*,1,-13,20,24*
COc1ccc(/C=N/NC(=O)c2cccc(C(=O)N/N=C/c3ccc(OC)c(OC)c3)n2)cc1OC,x,6,x,-20,4,x,x,x
SMILES,OX1R antag-1,TAAR1 antagonist,OX1R antag-2,GPR7 antag,TAAR1 agonist,CHO parental Ca,GPR7 antag conf,MCHR1 antagonist
Cc1nc2ccc(S(=O)(=O)Nc3ccccc3C)cc2s1,-12,x,16,25*,x,-17,9,35*
CCC(=O)N1CCN(c2ccccc2NC(=O)COc2cc(C)ccc2C(C)C)CC1,-23,18,1,34*,18,-28,27*,51*
CCCN(CC(=O)Nc1ccc(Cl)cc1Cl)C(=O)/C=C/c1cc(OC)ccc1OC,-24,23,18,-4,0,-27,x,x
CC(C)OC(=O)N(C)C[C@H]1OCc2cn(nn2)CCCC(=O)N([C@@H](C)CO)C[C@@H]1C,x,6,x,x,6,x,x,x
COc1cc2c(cc1NC(=O)CN1C(=O)NC3(CCc4ccccc43)C1=O)oc1ccccc12 (centres undefined),7,50*,28,33*,8,19,59*,57*
Cc1ccc(S(=O)(=O)N(C)c2ccc(OCC(=O)Nc3cccc(-n4cnnn4)c3C)cc2)cc1,-25,-4,12,22*,3,-4,6,33*
CCOC(=O)C1=C(C(=O)OCC)C2N(Cc3ccc(C#N)cc3)c3ccccc3[C@@]23C[C@@H](C(=O)OC)N(S(=O)(=O)c2ccccc2C)C3=N1 (some centres undefined),x,-10,x,x,1,x,x,x
O=C(COC(=O)CCc1c[nH]c2ccccc12)Nc1ccc([N+](=O)[O-])cc1,-8,18,30,26*,8,-3,49*,41*
Cc1cc(Cl)c(S(=O)(=O)N2CCCCCC2)cc1OCC(=O)NC1CCCCC1,14,5,13,32*,10,78*,61*,58*
COc1ccc([C@H]2CC(=O)C[C@@H](CCn3cc(-c4ccc(F)cc4)nn3)O2)cc1,x,-21,x,x,3,x,x,x
COc1ccc(CCN(C)C(=S)Nc2ccc(SC(F)F)cc2)cc1OC,-4,13,17,39*,5,-2,12,11
Cc1ccc(-c2ccc3c(c2)O[C@H](CN(C)C(=O)Nc2ccc(C(F)(F)F)cc2)[C@H](C)CN([C@H](C)CO)S3(=O)=O)cc1,x,-7,x,x,1,x,x,x
CCOc1ccc(CN(C)CC(O)COC(c2ccc(OC)cc2)c2ccc(OC)cc2)cc1 (centres undefined),-2,-7,0,31*,29,7,33*,45*
O=S(=O)(NCc1ccc(Cl)cc1)c1ccc(Br)cc1C1CC[C@@H](O)C1 (some centres undefined),x,5,x,x,3,x,x,x
COCCN(C(=O)c1csnn1)C(C(=O)NC1CCCC1)c1ccccc1 (centres undefined),-24,9,15,44*,-1,-18,1,-6
